Test results taken from ChEMBL document CHEMBL3525900, “Pharmacokinetics, distribution, and metabolism of [14C]sunitinib in rats, monkeys, and humans” (Drug Metab Dispos, 2012).

What was measured:
Liver = assay: Drug concentration in female Lister Hooded pigmented rat liver assessed as radioactivity per gram of tissue at 20 mg/kg administered as single dose via gastric gavage measured after 72 hrs by autoradiographic analysis; type: ADME, organism-based; parameters: dose 20 mg/kg, dosed compound name [14C]Sunitinib; conditions: in vivo, po
Method in brief: (§1)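 Lister Hooded (pigmented) rats, ca 7-8 weeks old, acclimated 7 days, given [14C]sunitinib L-malate by gastric gavage at 20 mg/kg (15 mg freebase/kg, 100 µCi/kg). One male and one female killed by CO2 at 24, 72, 168 and 336 h. Carcasses frozen in solid CO2/hexane and embedded in frozen cellulose. 30 µm sagittal cryosections were freeze-dried. Tissue radioactivity measured by quantitative whole-body autoradiography against calibration standards, with background subtracted.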

Small intestine = assay: Drug concentration in male albino rat small intestine assessed as radioactivity per gram of tissue at 20 mg/kg administered as single dose via gastric gavage measured after 3 hrs by autoradiographic analysis; type: ADME, organism-based; parameters: dose 20 mg/kg, dosed compound name [14C]Sunitinib; conditions: in vivo, po
Heart [1] = assay: Drug concentration in female albino rat heart assessed as radioactivity per gram of tissue at 20 mg/kg administered as single dose via gastric gavage measured after 3 hrs by autoradiographic analysis; type: ADME, organism-based; parameters: dose 20 mg/kg, dosed compound name [14C]Sunitinib; conditions: in vivo, po
Method in brief: (§2)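 Sprague Dawley albino rats, ca 7-8 weeks old, dosed once by gastric gavage with [14C]sunitinib L-malate (15 mg freebase/kg, 100 µCi/kg). One male and one female killed by CO2 at 3, 6, 24, 72 and 168 h. Carcasses frozen in solid CO2/hexane, embedded and cut into 30 µm sagittal sections, then freeze-dried. Radioactivity quantified by whole-body autoradiography against standards by regression, background subtracted.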

[2] = Drug concentration in male Lister Hooded pigmented rat testis assessed as radioactivity per gram of tissue at 20 mg/kg administered as single dose via gastric gavage measured after 24 hrs by autoradiographic analysis; type: ADME, organism-based; parameters: dose 20 mg/kg, dosed compound name [14C]Sunitinib; conditions: in vivo, po
Rattus norvegicus [3] = assay: Drug recovery in cage residue of male Sprague-Dawley rat at 15 mg/kg, po administered as single dose during 0 to 72 hrs by liquid scintillation counting; type: ADME, organism-based; parameters: dose 15 mg/kg, dosed compound name [14C]Sunitinib, route oral; conditions: in vivo
Rattus norvegicus [4] = assay: Tmax as total radioactivity in male Sprague-Dawley rat plasma at 15 mg/kg, po administered as single dose by LC/MS/MS analysis; type: ADME, organism-based; parameters: dose 15 mg/kg, dosed compound name [14C]Sunitinib, route oral; conditions: in vivo
[5] = Drug concentration in male albino rat skeletal muscle assessed as radioactivity per gram of tissue at 20 mg/kg administered as single dose via gastric gavage measured after 24 hrs by autoradiographic analysis; type: ADME, organism-based; parameters: dose 20 mg/kg, dosed compound name [14C]Sunitinib; conditions: in vivo, po
[6] = Drug recovery in urine of female Sprague-Dawley rat at 5 mg/kg, iv administered as single dose during 0 to 72 hrs by liquid scintillation counting; type: ADME, organism-based; parameters: dose 5 mg/kg, dosed compound name [14C]Sunitinib, route intravenous; conditions: in vivo
[7] = Drug recovery in urine of male Sprague-Dawley rat at 15 mg/kg, po administered as single dose during 0 to 72 hrs by liquid scintillation counting; type: ADME, organism-based; parameters: dose 15 mg/kg, dosed compound name [14C]Sunitinib, route oral; conditions: in vivo
[8] = Drug concentration in female albino rat lachrymal gland assessed as radioactivity per gram of tissue at 20 mg/kg administered as single dose via gastric gavage measured after 72 hrs by autoradiographic analysis; type: ADME, organism-based; parameters: dose 20 mg/kg, dosed compound name [14C]Sunitinib; conditions: in vivo, po; method in brief: as §2
[9] = Drug concentration in male albino rat skeletal muscle assessed as radioactivity per gram of tissue at 20 mg/kg administered as single dose via gastric gavage measured after 6 hrs by autoradiographic analysis; type: ADME, organism-based; parameters: dose 20 mg/kg, dosed compound name [14C]Sunitinib; conditions: in vivo, po
Adrenal = assay: Drug concentration in male albino rat adrenal assessed as radioactivity per gram of tissue at 20 mg/kg administered as single dose via gastric gavage measured after 168 hrs by autoradiographic analysis; type: ADME, organism-based; parameters: dose 20 mg/kg, dosed compound name [14C]Sunitinib; conditions: in vivo, po
Kidney [10] = assay: Drug concentration in male albino rat kidney assessed as radioactivity per gram of tissue at 20 mg/kg administered as single dose via gastric gavage measured after 6 hrs by autoradiographic analysis; type: ADME, organism-based; parameters: dose 20 mg/kg, dosed compound name [14C]Sunitinib; conditions: in vivo, po
Lung = assay: Drug concentration in female albino rat lung assessed as radioactivity per gram of tissue at 20 mg/kg administered as single dose via gastric gavage measured after 24 hrs by autoradiographic analysis; type: ADME, organism-based; parameters: dose 20 mg/kg, dosed compound name [14C]Sunitinib; conditions: in vivo, po; method in brief: as §2
Kidney [11] = assay: Drug concentration in male albino rat kidney assessed as radioactivity per gram of tissue at 20 mg/kg administered as single dose via gastric gavage measured after 72 hrs by autoradiographic analysis; type: ADME, organism-based; parameters: dose 20 mg/kg, dosed compound name [14C]Sunitinib; conditions: in vivo, po
[12] = Drug concentration in male albino rat lachrymal gland assessed as radioactivity per gram of tissue at 20 mg/kg administered as single dose via gastric gavage measured after 3 hrs by autoradiographic analysis; type: ADME, organism-based; parameters: dose 20 mg/kg, dosed compound name [14C]Sunitinib; conditions: in vivo, po
[13] = Drug concentration in female albino rat uveal tract assessed as radioactivity per gram of tissue at 20 mg/kg administered as single dose via gastric gavage measured after 24 hrs by autoradiographic analysis; type: ADME, organism-based; parameters: dose 20 mg/kg, dosed compound name [14C]Sunitinib; conditions: in vivo, po
[14] = Drug concentration in male Lister Hooded pigmented rat eye assessed as radioactivity per gram of tissue at 20 mg/kg administered as single dose via gastric gavage measured after 72 hrs by autoradiographic analysis; type: ADME, organism-based; parameters: dose 20 mg/kg, dosed compound name [14C]Sunitinib; conditions: in vivo, po
[15] = Drug concentration in female Lister Hooded pigmented rat preputial gland assessed as radioactivity per gram of tissue at 20 mg/kg administered as single dose via gastric gavage measured after 24 hrs by autoradiographic analysis; type: ADME, organism-based; parameters: dose 20 mg/kg, dosed compound name [14C]Sunitinib; conditions: in vivo, po; method in brief: as §1
Rattus norvegicus [16] = assay: AUC (0 to infinity) as total radioactivity in male Sprague-Dawley rat plasma at 15 mg/kg, po administered as single dose by LC/MS/MS analysis; type: ADME, organism-based; parameters: time infinity, dose 15 mg/kg, dosed compound name [14C]Sunitinib, route oral; conditions: in vivo
Method in brief: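 Single dose of [14C]sunitinib L-malate as free base, 50 µCi/kg. IV dose was 5 mg/kg by tail vein in 5 females. Oral dose was 15 mg/kg by gavage in 3 females and 3 males. Total radioactivity was by scintillation counting. […] Cmax was read from raw data, t½ by log-linear regression, AUC by linear trapezoidal rule.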

[17] = Drug concentration in male Lister Hooded pigmented rat skeletal muscle assessed as radioactivity per gram of tissue at 20 mg/kg administered as single dose via gastric gavage measured after 168 hrs by autoradiographic analysis; type: ADME, organism-based; parameters: dose 20 mg/kg, dosed compound name [14C]Sunitinib; conditions: in vivo, po
Heart [18] = assay: Drug concentration in male albino rat heart assessed as radioactivity per gram of tissue at 20 mg/kg administered as single dose via gastric gavage measured after 6 hrs by autoradiographic analysis; type: ADME, organism-based; parameters: dose 20 mg/kg, dosed compound name [14C]Sunitinib; conditions: in vivo, po
[19] = Drug concentration in female albino rat uveal tract assessed as radioactivity per gram of tissue at 20 mg/kg administered as single dose via gastric gavage measured after 3 hrs by autoradiographic analysis; type: ADME, organism-based; parameters: dose 20 mg/kg, dosed compound name [14C]Sunitinib; conditions: in vivo, po
Harderian gland = assay: Drug concentration in female albino rat harderian gland assessed as radioactivity per gram of tissue at 20 mg/kg administered as single dose via gastric gavage measured after 3 hrs by autoradiographic analysis; type: ADME, organism-based; parameters: dose 20 mg/kg, dosed compound name [14C]Sunitinib; conditions: in vivo, po; method in brief: as §2
Cynomolgus monkey = assay: Cmax as total radioactivity in female cynomolgus monkey plasma at 6 mg/kg, po administered as single dose by LC/MS/MS analysis; type: ADME, organism-based, Macaca fascicularis; parameters: dose 6 mg/kg, dosed compound name [14C]Sunitinib, route oral; conditions: in vivo
Method in brief: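 Cynomolgus monkeys of both sexes received one oral gavage of [14C]sunitinib L-malate at 6 mg/kg (37 µCi/kg). Femoral-vein blood was taken into heparin from 0.5 to 336 h. Plasma was kept cold and protected from light, then stored at -80 °C. Total radioactivity was by scintillation counting and sunitinib by methanol-extraction LC-MS-MS. Cmax was from raw data, t½ from the log-linear terminal slope, AUC(0-∞) by linear trapezoidal rule.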

Pancreas = assay: Drug concentration in female albino rat pancreas assessed as radioactivity per gram of tissue at 20 mg/kg administered as single dose via gastric gavage measured after 6 hrs by autoradiographic analysis; type: ADME, organism-based; parameters: dose 20 mg/kg, dosed compound name [14C]Sunitinib; conditions: in vivo, po
Method in brief: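 Sprague Dawley (albino) and Lister Hooded (pigmented) rats, ca 7-8 weeks old, 179-310 g, acclimated 7 days. Single gavage dose of [14C]sunitinib L-malate (15 mg freebase/kg, 100 µCi/kg). One male and one female killed by CO2 per time point: albino at 3, 6, 24, 72, 168 h; pigmented at 24, 72, 168, 336 h. Carcasses frozen in solid CO2/hexane, 30 µm sagittal sections freeze-dried. Tissue radioactivity read by quantitative whole-body autoradiography against regression of standards, mean background subtracted.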

Radiolabel recovery (Liver): 0.32 ugequiv | Radiolabel recovery (Small intestine): 8.91 ugequiv | Radiolabel recovery (Heart [1]): 7.31 ugequiv | Radiolabel recovery [2]: 2.27 ugequiv | Radiolabel recovery (Rattus norvegicus [3]): 1.5% | Tmax (Rattus norvegicus [4]): 5 h | Radiolabel recovery [5]: 0.16 ugequiv | Radiolabel recovery [6]: 9.1% | Radiolabel recovery [7]: 8.5% | Radiolabel recovery [8]: 0.25 ugequiv | Radiolabel recovery [9]: 2.3 ugequiv | Radiolabel recovery (Adrenal): 0.31 ugequiv | Radiolabel recovery (Kidney [10]): 9.43 ugequiv | Radiolabel recovery (Lung): 1.64 ugequiv | Radiolabel recovery (Kidney [11]): 0.16 ugequiv | Radiolabel recovery [12]: 8.82 ugequiv | Radiolabel recovery [13]: 0.61 ugequiv | Radiolabel recovery [14]: 23.98 ugequiv | Radiolabel recovery [15]: 4.5 ugequiv | AUC (Rattus norvegicus [16]): 82039 ng.Eq.hr/ml | Radiolabel recovery [17]: 0.06 ugequiv | Radiolabel recovery (Heart [18]): 4.61 ugequiv | Radiolabel recovery [19]: 5.07 ugequiv | Radiolabel recovery (Harderian gland): 17.26 ugequiv | Cmax (Cynomolgus monkey): 214 ngequiv/ml | Radiolabel recovery (Pancreas): 11.3 ugequiv
Structure (SMILES): CCN(CC)CCNC(=O)c1c(C)[nH]c(/[14CH]=C2\C(=O)Nc3ccc(F)cc32)c1C.O=C(O)C[C@H](O)C(=O)O
